SMILES strings stand for the structures. Activity calls are given as the source filed them. No cut-off for these calls is given here.

The text below walks through data of ChEMBL document CHEMBL6153131, “Rational Design and Optimization of a Potent IDO1 Proteolysis Targeting Chimera (PROTAC)” (J Med Chem, 2025).

The target in data set [1] is T1, Protein cereblon/Indoleamine 2,3-dioxygenase 1 (Homo sapiens, UniProt P14902+Q96SW2). Put plainly: PROTAC activity at CRBN/IDO1 in human U87 cells assessed as induction of IDO1 degradation by measuring remaining activity at 0.03 uM pretreated with IFN-gamma for 24 hrs followed by compound addition and measured after 24 hrs by Western blotting analysis (reference value: 100%). The data set is classed as cell-based. The procedure, abridged:
(§1)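 U87 cells given an extended dose range of PROTAC for 24 h, then Western blot for IDO1. IFNγ-induced IDO1 levels normalised to untreated samples. n = 3 independent experiments; mean ± SEM.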
Target sequence in this assay (P14902 whole entry, looked up): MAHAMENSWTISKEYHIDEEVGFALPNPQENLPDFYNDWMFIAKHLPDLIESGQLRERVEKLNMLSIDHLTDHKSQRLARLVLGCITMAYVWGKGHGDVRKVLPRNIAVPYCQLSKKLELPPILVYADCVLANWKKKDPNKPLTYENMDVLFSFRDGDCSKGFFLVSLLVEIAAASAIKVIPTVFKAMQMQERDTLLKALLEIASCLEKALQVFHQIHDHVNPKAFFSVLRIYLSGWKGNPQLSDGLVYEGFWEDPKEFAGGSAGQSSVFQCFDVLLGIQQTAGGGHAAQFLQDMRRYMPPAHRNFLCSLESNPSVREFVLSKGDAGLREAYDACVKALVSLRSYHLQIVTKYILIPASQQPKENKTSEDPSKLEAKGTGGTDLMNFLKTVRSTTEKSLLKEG
Target sequence in this assay (Q96SW2 whole entry, looked up): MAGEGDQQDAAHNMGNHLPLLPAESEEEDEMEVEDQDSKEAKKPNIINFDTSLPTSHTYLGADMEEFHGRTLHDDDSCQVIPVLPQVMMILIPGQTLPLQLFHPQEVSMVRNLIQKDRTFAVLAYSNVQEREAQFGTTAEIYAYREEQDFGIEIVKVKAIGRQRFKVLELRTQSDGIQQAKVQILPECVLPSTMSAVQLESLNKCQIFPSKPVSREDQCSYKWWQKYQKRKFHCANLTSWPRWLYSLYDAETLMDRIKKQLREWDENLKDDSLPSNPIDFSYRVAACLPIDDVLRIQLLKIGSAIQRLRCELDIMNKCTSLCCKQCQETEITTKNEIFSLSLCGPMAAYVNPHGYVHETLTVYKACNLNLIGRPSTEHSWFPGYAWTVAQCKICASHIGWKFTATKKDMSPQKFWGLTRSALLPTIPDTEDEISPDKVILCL

Data set [2] addresses T1, Protein cereblon/Indoleamine 2,3-dioxygenase 1. In words: PROTAC activity at CRBN/IDO1 in human U87 cells assessed as induction of IDO1 degradation by measuring remaining activity at 0.3 uM pretreated with IFN-gamma for 24 hrs followed by compound addition and measured after 24 hrs by Western blotting analysis (reference value: 100%). In kind it is cell-based. The procedure, abridged:
as §1
Target sequence in this assay (P14902 whole entry, looked up): as the sequence (P14902 whole entry, looked up) above
Target sequence in this assay (Q96SW2 whole entry, looked up): as the sequence (Q96SW2 whole entry, looked up) above

For data set [3] the target is unchanged. Put plainly: PROTAC activity at CRBN/IDO1 in human U87 cells assessed as induction of IDO1 degradation by measuring remaining activity at 3 uM pretreated with IFN-gamma for 24 hrs followed by compound addition and measured after 24 hrs by Western blotting analysis (reference value: 100%). The data set is classed as cell-based. The procedure, abridged: as §1
Target sequence in this assay (P14902 whole entry, looked up): as the sequence (P14902 whole entry, looked up) above
Target sequence in this assay (Q96SW2 whole entry, looked up): as the sequence (Q96SW2 whole entry, looked up) above

The target is the same in data set [4]. Put plainly: PROTAC activity at CRBN/IDO1 in human U87 cells assessed as induction of IDO1 degradation by measuring remaining activity at 10 uM pretreated with IFN-gamma for 24 hrs followed by compound addition and measured after 24 hrs by Western blotting analysis (reference value: 100%). In kind it is cell-based. The procedure, abridged: as §1
Target sequence in this assay (P14902 whole entry, looked up): as the sequence (P14902 whole entry, looked up) above
Target sequence in this assay (Q96SW2 whole entry, looked up): as the sequence (Q96SW2 whole entry, looked up) above
For data set [5] the target is unchanged. In words: PROTAC activity at CRBN/IDO1 in human GBM43 cell assessed as induction of IDO1 degradation at 0.03 uM pretreated with IFN-gamma for 24 hrs followed by compound addition and measured after 24 hrs by Western blotting analysis (reference value: 100%). The data set is classed as cell-based. In short, it runs like this: (§2)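 GBM43 patient-derived cells given an extended dose range of PROTAC for 24 h. Protein analysed by Western blot for IDO1, and IFNγ-induced IDO1 normalised to untreated samples. n = 3 independent experiments; data as mean ± SEM.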
Target sequence in this assay (P14902 whole entry, looked up): as the sequence (P14902 whole entry, looked up) above
Target sequence in this assay (Q96SW2 whole entry, looked up): as the sequence (Q96SW2 whole entry, looked up) above

The target is the same in data set [6]. Put plainly: PROTAC activity at CRBN/IDO1 in human GBM43 cell assessed as induction of IDO1 degradation at 0.1 uM pretreated with IFN-gamma for 24 hrs followed by compound addition and measured after 24 hrs by Western blotting analysis (reference value: 100%). The data set is classed as cell-based. In short, it runs like this: as §2
Target sequence in this assay (P14902 whole entry, looked up): as the sequence (P14902 whole entry, looked up) above
Target sequence in this assay (Q96SW2 whole entry, looked up): as the sequence (Q96SW2 whole entry, looked up) above
The target is the same in data set [7]. In words: PROTAC activity at CRBN/IDO1 in human GBM43 cell assessed as induction of IDO1 degradation at 1 uM pretreated with IFN-gamma for 24 hrs followed by compound addition and measured after 24 hrs by Western blotting analysis (reference value: 100%). In kind it is cell-based. In short, it runs like this: as §2
For data set [8] the target is unchanged. Put plainly: PROTAC activity at CRBN/IDO1 in human GBM43 cell assessed as induction of IDO1 degradation pretreated with IFN-gamma for 24 hrs followed by compound addition and measured after 24 hrs by Western blot analysis. In kind it is cell-based. In short, it runs like this:
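GBM43 cells treated for 24 h across an extended dose range. IDO1 Western blot, IFN-γ-induced IDO1 normalized to untreated; DC50 from n = 3 independent experiments.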
Target sequence in this assay (P14902 whole entry): as the sequence (P14902 whole entry, looked up) above
Target sequence in this assay (Q96SW2 whole entry): as the sequence (Q96SW2 whole entry, looked up) above

The target is the same in data set [9]. In words: PROTAC activity at CRBN/IDO1 in human U87 cells assessed as induction of IDO1 degradation by measuring remaining activity at 25 nM pretreated with IFN-gamma for 24 hrs followed by compound addition and measured after 24 hrs by Western blotting analysis (reference value: 100%). The data set is classed as cell-based.
Data set [10] shares this target. In words: PROTAC activity at CRBN/IDO1 in human U87 cells assessed as induction of IDO1 degradation at 50 to 100 nM pretreated with compound for 24 hrs followed by compound washout and measured upto 48 hrs by Western blotting analysis. The data set is classed as cell-based. The following applies: dose 50-100 nM. In short, it runs like this: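 U87 cells given a 24 h PROTAC pulse, then cultured without compound for up to 48 h after washout. IDO1 assessed by Western blot.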

Data set [11] has the same target. Put plainly: PROTAC activity at CRBN/IDO1 in human PDX-6 cells assessed as induction of IDO1 degradation pretreated with IFN-gamma for 24 hrs followed by compound addition and measured after 24 hrs by Western blotting analysis. The following applies: dose 50-100 nM. In kind it is cell-based. In short, it runs like this: (§3)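 Cells had IDO1 induced with IFNγ, then were treated at the indicated concentrations for 24 h. Lines: PDX-6 and PDX-38 adult GBM PDX cells, U87 overexpressing GFP-fused IDO1, PC-3, KNS42, MDA-MB-231, SW-1990 and SKOV-3. Lysates probed for IDO1 and GAPDH by Western blot; representative of 3 separate replicates.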

Data set [12] has the same target. In words: PROTAC activity at CRBN/IDO1 in human PDX-38 cells assessed as induction of IDO1 degradation pretreated with IFN-gamma for 24 hrs followed by compound addition and measured after 24 hrs by Western blotting analysis. The data set is classed as cell-based. The conditions noted are these: dose 50-100 nM. The procedure, abridged:
as §3

The target is the same in data set [13]. In words: PROTAC activity at CRBN/IDO1 in human PC-3 cells assessed as induction of IDO1 degradation pretreated with IFN-gamma for 24 hrs followed by compound addition and measured after 24 hrs by Western blotting analysis. The conditions noted are these: dose 50-100 nM. In kind it is cell-based. In short, it runs like this: as §3
For data set [14] the target is unchanged. Put plainly: PROTAC activity at CRBN/IDO1 in human MDA-MB-231 cells assessed as induction of IDO1 degradation pretreated with IFN-gamma for 24 hrs followed by compound addition and measured after 24 hrs by Western blotting analysis. The data set is classed as cell-based. The conditions noted are these: dose 50-100 nM. In short, it runs like this: as §3

Data set [15] shares this target. Put plainly: PROTAC activity at CRBN/IDO1 in human SK-OV-3 cells assessed as induction of IDO1 degradation pretreated with IFN-gamma for 24 hrs followed by compound addition and measured after 24 hrs by Western blotting analysis. The following applies: dose 50-100 nM. In kind it is cell-based. The procedure, abridged:
as §3

Data set [16] has as its system PDX-6. In words: Inhibition of kynurenine production in human PDX-6 cells pretreated with IFN-gamma for 24 hrs followed by compound addition and measured after 24 hrs by Ehrlich's reagent based analysis. In kind it is functional, cell-based. The conditions noted are these: dose 50-100 nM.
In data set [17] the test system is PC-3. Put plainly: Inhibition of kynurenine production in human PC-3 cells pretreated with IFN-gamma for 24 hrs followed by compound addition and measured after 24 hrs by Ehrlich's reagent based analysis. The data set is classed as functional, cell-based. The conditions noted are these: dose 50-100 nM.
Data set [18] concerns SK-OV-3. Put plainly: Inhibition of kynurenine production in human SK-OV-3 cells pretreated with IFN-gamma for 24 hrs followed by compound addition and measured after 24 hrs by Ehrlich's reagent based analysis. In kind it is functional, cell-based. The conditions noted are these: dose 50-100 nM.
Data set [19] relates to SW1990. In words: Inhibition of kynurenine production in human SW1990 cells pretreated with IFN-gamma for 24 hrs followed by compound addition and measured after 24 hrs by Ehrlich's reagent based analysis. In kind it is functional, cell-based. The following applies: dose 50-100 nM.
Data set [20] deals with Kelly. In words: Downregulation of SALL4 protein level in human Kelly cells at 1 uM incubated for 24 hrs by proteomics analysis. The data set is classed as functional, cell-based.
For data set [21], the target named is T1, Protein cereblon/Indoleamine 2,3-dioxygenase 1. In words: Binding affinity to CRBN/6His-tagged recombinant IDO1 (unknown origin) assessed as ternary complex formation by measuring half life by Biolayer Interferometry assay. In kind it is protein assay.
Data set [22] can be described thus: Half life in female C57BL/6J mouse brain at 50 mg/kg, ip by LC-MS/MS analysis. In kind it is ADME, organism-based.
Data set [23] can be described thus: Cmax in female C57BL/6J mouse brain at 50 mg/kg, ip by LC-MS/MS analysis. The data set is classed as ADME, organism-based.
Data set [24] has as its target T1, Protein cereblon/Indoleamine 2,3-dioxygenase 1. In words: PROTAC activity at CRBN/IDO1 in human U87 cell assessed as induction of IDO1 degradation pretreated with IFN-gamma for 24 hrs followed by compound addition and measured after 24 hrs by Western blot analysis. In kind it is cell-based. The procedure, abridged:
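IDO1 in U87 cells induced with 50 ng/mL human IFN-γ, then compound given across an extended dose range for 24 h. IDO1 and GAPDH read by Western blot; IDO1 levels normalized to untreated; DC50 from n = 3 independent experiments.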
Target sequence in this assay (P14902 whole entry): as the sequence (P14902 whole entry, looked up) above
Target sequence in this assay (Q96SW2 whole entry): as the sequence (Q96SW2 whole entry, looked up) above

`C[C@@H](C(=O)Nc1cccc(OC2CCN(C(=O)CN3CCC(N4CCN(c5ccc6c(c5)C(=O)N(C5CCC(=O)NC5=O)C6=O)CC4)CC3)CC2)c1)[C@H]1CC[C@@H](c2ccnc3ccc(F)cc32)CC1` (some centres undefined): the Activity came out at 27% in [1]; 20% in data set [2]; 55% in data set [3]; 69% in data set [4]; 34% in [5]; 13% in [6]. Besides, the Activity in data set [7] was 47%; in data set [9], 35%; in [11], “Dose-dependent-effect”; in data set [12] it was “Dose-dependent-effect”; in data set [13], “Dose-dependent-effect”; in data set [14] it was “Dose-dependent-effect”. Besides, the Activity entry in data set [15] is “Dose-dependent-effect”. The results for the DC50 in data set [8] and in data set [24] were 11.8 nM and 7.1 nM, respectively. The result in data set [10] and in data set [20] was Active. For the same compound, the inhibition entry in data set [16], in data set [17], in data set [18] and in data set [19] was “Dose-dependent-effect” in each case. In data set [21], the T1/2 worked out at 0.289 h. Also, in data set [22], the half-life is 11.8 h. This compound also had a Cmax in data set [23] of 100 nM.
